Like-named read-outs stand apart in the source and are kept apart here.
Tests used:
[1] = Calculated hepatic extraction ratio; details: low (<0.3)
[2] = Stability tests of QC samples in pooled human plasma; assay type: physicochemical; details: for degradation of QC samples: QC low, medium and high
Summary of the method: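 QC samples (12, 120, 900 ng/mL) spiked into pooled human plasma in triplicate, then held at bench top, in the autosampler, or 1 month at -80 °C. Extraction: diethyl ether liquid-liquid, dried under nitrogen at 37 °C, reconstituted in mobile phase. Analysis: C18 LC-MS/MS with positive ESI MRM (438.3/357.2) against a 1/x2-weighted calibration (5–1000 ng/mL). Accuracy = measured/nominal × 100%.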

[3] = assay type: in vivo, human; details: oral 800 mg daily
Summary of the method: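 Plasma from patients on oral 800 mg daily for at least one week, excluding combined TKI therapy; blood centrifuged at 3000 rpm, plasma stored at -20 °C. Free fraction by rapid equilibrium dialysis (8000 Da cut-off) against PBS at 37 °C, 250 rpm, 6 h, in technical duplicates. Quantified by C18 HPLC with positive-ESI MRM, erlotinib internal standard, calibration 5–1000 ng/mL.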

[4] = test system: albumin; details: mainly bound to albumin; cited from earlier work
[5] = test system: renal cancer patients; details: renal cancer patients in clinical trials, up; cited from earlier work

calculated hepatic extraction ratio [1]: 0.00346
degradation of QC samples ([2]; 1 month of storage at -80 °C): No significant degradation
Stability, Accuracy (%) from nominal concentration ([2]; Autosampler: extracted samples stored for 14 h at room temperature, 12 ppb): 96.45%
Stability, Accuracy (%) from nominal concentration ([2]; Autosampler: extracted samples stored for 14 h at room temperature, 120 ppb): 96.56%
Stability, Accuracy (%) from nominal concentration ([2]; Autosampler: extracted samples stored for 14 h at room temperature, 900 ppb): 96.02%
Stability, Accuracy (%) from nominal concentration ([2]; Bench Top: plasma samples stored at room temperature for 8h, 12 ppb): 113.11%
Stability, Accuracy (%) from nominal concentration ([2]; Bench Top: plasma samples stored at room temperature for 8h, 120 ppb): 93.21%
Stability, Accuracy (%) from nominal concentration ([2]; Bench Top: plasma samples stored at room temperature for 8h, 900 ppb): 97.02%
Stability, Accuracy (%) from nominal concentration ([2]; Freeze Thaw: three freeze thaw cycles, 12 ppb): 93.79%
Stability, Accuracy (%) from nominal concentration ([2]; Freeze Thaw: three freeze thaw cycles, 120 ppb): 93.50%
Stability, Accuracy (%) from nominal concentration ([2]; Freeze Thaw: three freeze thaw cycles, 900 ppb): 100.49%
Stability, Accuracy (%) from nominal concentration ([2]; Long Term: stored at -80 °C for 1 month, 12 ppb): 100.58%
Stability, Accuracy (%) from nominal concentration ([2]; Long Term: stored at -80 °C for 1 month, 120 ppb): 113.89%
Stability, Accuracy (%) from nominal concentration ([2]; Long Term: stored at -80 °C for 1 month, 900 ppb): 114.23%
degradation of QC samples ([2]; auto sampler conditions): No significant degradation
degradation of QC samples ([2]; bench top conditions): No significant degradation
free drug concentration ([3]; 17 patients' plasma samples, mean ± standard deviation): 5.84 ± 3.02 ng/mL
Plasma free drug concentration (Median ± Interquartile range) ([3]; patients with low albumin level (<40 g/L) (n = 7)): 6.49 ± 3.65 ng/mL
Plasma free drug concentration (Median ± Interquartile range) ([3]; patients with normal albumin level (n = 8)): 4.88 ± 2.71 ng/mL
Plasma free drug concentration (Median ± Interquartile range) ([3]; patients with very low albumin level (<30 g/L) (n = 2)): 3.44 ± 1.32 ng/mL
SMILES: Cc1ccc(Nc2nccc(N(C)c3ccc4c(C)n(C)nc4c3)n2)cc1S(N)(=O)=O [pazopanib, Pazopanib]
degradation of QC samples ([2]; three freeze-thaw cycles): did not result in significant degradation
plasma protein binding [4]: > 99.9%
proportion of patients with increases in serum transaminases and bilirubin [5]: 40–50%
